Measured values from ChEMBL document CHEMBL4819119, “Design and evaluation of 1,2,3-dithiazoles and fused 1,2,4-dithiazines as anti-cancer agents” (Bioorg Med Chem Lett, 2021).
≈ marks a conversion by molar mass, not a printed value. Values belong to the compound of their own block, whether it stands above or below them.

Legend:
[1] = tested on: MCF7; assay: Cytotoxicity against human MCF7 cells assessed as reduction in cell viability incubated for 72 hrs by alamar blue assay; format: functional, cell-based; details: MCF7, 72 h
In short: (§1)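 Cells seeded in 384-well plates and dosed 24 h after plating, in quadruplicate. Viability was read by alamarBlue fluorescence at 72 h. IC50 came from nonlinear regression as the mean of 4 replicates. Growth media carried 10% FBS and 1% pen/strep: UCH1/UCH2 in 4:1 IMDM:RPMI-1640 in gel-coated flasks; A431, PANC1 and WS1 in DMEM; DU145 and MCF7 in MEM; 5637 in RPMI-1640.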

[2] = tested on: 5637; assay: Cytotoxicity against human 5637 cells assessed as reduction in cell viability incubated for 72 hrs by alamar blue assay; format: functional, cell-based; details: Homo sapiens, 5637, 72 h; in short: as §1
[3] = tested on: DU-145; assay: Cytotoxicity against human DU-145 cells assessed as reduction in cell viability incubated for 72 hrs by alamar blue assay; format: functional, cell-based; details: DU-145, 72 h; in short: as §1
[4] = tested on: PANC-1; assay: Cytotoxicity against human PANC1 cells assessed as reduction in cell viability incubated for 72 hrs by alamar blue assay; format: functional, cell-based; details: PANC-1, 72 h; in short: as §1
[5] = Cytotoxicity against human UCH1 cells assessed as reduction in cell viability incubated for 72 hrs by alamar blue assay; format: functional, cell-based; details: UCH1, 72 h; in short: as §1
[6] = Cytotoxicity against human UCH2 cells assessed as reduction in cell viability incubated for 72 hrs by alamar blue assay; format: functional, cell-based; details: UCH2, 72 h; in short: as §1
[7] = tested on: A-431; assay: Cytotoxicity against human A-431 cells assessed as reduction in cell viability incubated for 72 hrs by alamar blue assay; format: functional, cell-based; details: A-431, 72 h; in short: as §1
[8] = Cytotoxicity against human WS1 cells assessed as reduction in cell viability incubated for 72 hrs by alamar blue assay; format: cell-based; details: WS1, 72 h; in short: as §1
[9] = target: T1, Neutral amino acid transporter B(0) (Homo sapiens, UniProt Q15758); assay: Inhibition of ASCT2 (unknown origin)
T1 sequence (Q15758 whole entry): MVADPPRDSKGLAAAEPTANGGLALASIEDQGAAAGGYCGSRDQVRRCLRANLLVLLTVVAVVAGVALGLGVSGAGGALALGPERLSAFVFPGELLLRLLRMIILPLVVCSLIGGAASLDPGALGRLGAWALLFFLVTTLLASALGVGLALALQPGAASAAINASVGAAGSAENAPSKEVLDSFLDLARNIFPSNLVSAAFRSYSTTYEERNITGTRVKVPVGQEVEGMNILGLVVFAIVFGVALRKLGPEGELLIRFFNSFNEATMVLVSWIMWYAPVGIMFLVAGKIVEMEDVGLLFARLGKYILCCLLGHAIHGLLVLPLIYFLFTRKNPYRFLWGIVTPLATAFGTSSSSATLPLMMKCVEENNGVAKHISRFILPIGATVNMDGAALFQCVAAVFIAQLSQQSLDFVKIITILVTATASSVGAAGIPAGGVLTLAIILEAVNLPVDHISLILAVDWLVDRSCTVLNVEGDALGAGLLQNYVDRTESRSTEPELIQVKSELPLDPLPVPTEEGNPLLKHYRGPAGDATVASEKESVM

[10] = tested on: K562; assay: Cytotoxicity against human K562 cells; format: functional, cell-based
[11] = tested on: L1210; assay: Cytotoxicity against mouse L1210 cells; format: functional, cell-based
[12] = tested on: Staphylococcus aureus; assay: Antibacterial activity against Staphylococcus aureus; format: functional
[13] = tested on: Enterococcus faecalis; assay: Antibacterial activity against Enterococcus faecalis; format: functional
[14] = tested on: Listeria monocytogenes; assay: Antibacterial activity against Listeria monocytogenes; format: functional
[15] = tested on: Cryptococcus neoformans; assay: Antifungal activity against Cryptococcus neoformans; format: functional
[16] = tested on: PANC-1; assay: Cytotoxicity against human PANC1 cells assessed as reduction in cell viability incubated upto 72 hrs by MTT assay; format: functional, cell-based; details: PANC-1, 72 h
[17] = tested on: 5637; assay: Cytotoxicity against human 5637 cells assessed as reduction in cell viability incubated for 3 hrs by MTT assay; format: functional, cell-based; details: Homo sapiens, 5637, 3 h

SMILES: Clc1nss/c1=N\c1ccc(Oc2ccccc2)cc1
IC50 [1]: 35 µM
IC50 [2]: 35 µM
IC50 [3]: > 100 µM
IC50 [4]: 55 µM
IC50 [5]: 30 µM
IC50 [6]: 33 µM
IC50 [7]: > 100 µM
IC50 [8]: > 100 µM

SMILES: O=c1ssnc1N1CCN(CCSc2nc3ccccc3s2)CC1
IC50 [1]: 9.9 µM
IC50 [2]: 33 µM
IC50 [3]: 22 µM
IC50 [4]: 77 µM
IC50 [5]: 25 µM
IC50 [6]: 31 µM
IC50 [7]: 90 µM
IC50 [8]: 92 µM

SMILES: CN(CCN1CCN(c2nssc2=O)CC1)c1ccccc1
IC50 [1]: 2.2 µM
IC50 [2]: 12 µM
IC50 [3]: 4.4 µM
IC50 [4]: 21 µM
IC50 [5]: 12 µM
IC50 [6]: 17 µM
IC50 [7]: 17 µM
IC50 [8]: 20 µM

IC50 [9]: 8.1 µM
SMILES: CC.FC(F)(F)Oc1ccc(/N=c2\ssnc2Cl)cc1Cl
IC50 [1]: 88 µM
IC50 [2]: 33 µM
IC50 [3]: 32 µM
IC50 [4]: > 100 µM
IC50 [5]: > 100 µM
IC50 [6]: 43 µM
IC50 [7]: > 100 µM
IC50 [8]: > 100 µM

SMILES: N#Cc1cnn(CCc2ccccc2)c1/N=c1\ssnc1Cl
IC50 [10]: 3 µM
IC50 [11]: 5 µM

SMILES: Clc1nss/c1=N\c1ccc2c(c1)OCO2
IC50 [1]: 19 µM
IC50 [2]: 32 µM
IC50 [3]: 17 µM
IC50 [4]: 24 µM
IC50 [5]: 28 µM
IC50 [6]: 22 µM
IC50 [7]: 95 µM
IC50 [8]: 84 µM

SMILES: O=S(=O)(Nc1ncccn1)c1ccc(/N=c2\ssnc2Cl)cc1
IC50 [1]: 3 µM
IC50 [2]: 39 µM
IC50 [3]: 29 µM
IC50 [4]: 37 µM
IC50 [5]: 34 µM
IC50 [6]: 19 µM
IC50 [7]: > 100 µM
IC50 [8]: > 100 µM

SMILES: Clc1nss/c1=N\c1ccc(OCc2ccccc2)cc1
IC50 [1]: 50 µM
IC50 [2]: 13 µM
IC50 [3]: 45 µM
IC50 [4]: > 100 µM
IC50 [5]: 44 µM
IC50 [6]: > 100 µM
IC50 [7]: > 100 µM
IC50 [8]: > 100 µM

SMILES: N#CC1=Nc2c(c(-c3ccccc3)nn2Cc2ccccc2)SS1
IC50 [1]: 54 µM
IC50 [2]: 8.7 µM
IC50 [3]: 32 µM
IC50 [4]: > 100 µM
IC50 [5]: > 100 µM
IC50 [6]: > 100 µM
IC50 [7]: 54 µM
IC50 [8]: 51 µM

SMILES: N#CSCCN1CCN(c2nss/c2=N\c2ccccc2)CC1
IC50 [1]: 32 µM
IC50 [2]: 93 µM
IC50 [3]: 14 µM
IC50 [4]: 16 µM
IC50 [5]: 38 µM
IC50 [6]: 38 µM
IC50 [7]: > 100 µM
IC50 [8]: > 100 µM

SMILES: CCCCOc1ccc(/N=c2\ssnc2Cl)cc1
IC50 [1]: 42 µM
IC50 [2]: 18 µM
IC50 [3]: 52 µM
IC50 [4]: > 100 µM
IC50 [5]: 54 µM
IC50 [6]: 48 µM
IC50 [7]: > 100 µM
IC50 [8]: > 100 µM

SMILES: N#Cc1c(Br)cccc1/N=c1\ssnc1Cl
IC50 [1]: 28 µM
IC50 [2]: 14 µM
IC50 [3]: 42 µM
IC50 [4]: 13 µM
IC50 [5]: 39 µM
IC50 [6]: 65 µM
IC50 [7]: > 100 µM
IC50 [8]: > 100 µM

SMILES: Clc1nss/c1=N\c1cc(-c2ccccc2)nn1Cc1ccccc1
IC50 [1]: 30 µM
IC50 [2]: 16 µM
IC50 [3]: 14 µM
IC50 [4]: 18 µM
IC50 [5]: 30 µM
IC50 [6]: 52 µM
IC50 [7]: > 100 µM
IC50 [8]: > 100 µM

SMILES: FC(F)(F)Oc1ccc(/N=c2\ssnc2Cl)cc1Br
IC50 [1]: 73 µM
IC50 [2]: 36 µM
IC50 [3]: 52 µM
IC50 [4]: > 100 µM
IC50 [5]: 34 µM
IC50 [6]: 85 µM
IC50 [7]: 100 µM
IC50 [8]: > 100 µM

MIC [12]: 16 µg/mL (≈ 70 µM)
MIC [13]: 16 µg/mL (≈ 70 µM)
MIC [14]: 16 µg/mL (≈ 70 µM)
SMILES: Clc1nss/c1=N\c1ccccc1

MIC [15]: 8 µg/mL (≈ 30.9 µM)
SMILES: COc1ccc(/N=c2\ssnc2Cl)cc1

MIC [15]: 8 µg/mL (≈ 31.5 µM)
SMILES: N#Cc1ccccc1/N=c1\ssnc1Cl

SMILES: Cc1[nH]c2ccccc2c1CCNCc1ccc(/C=C/C(=O)NO)cc1 [PANOBINOSTAT]
IC50 [16]: 1 µM

SMILES: Cc1ccc(Nc2nccc(N(C)c3ccc4c(C)n(C)nc4c3)n2)cc1S(N)(=O)=O [PAZOPANIB]
IC50 [17]: 15 µM
